Results collected from several papers.
OPRK1: Kappa-type opioid receptor (OPRK1, Homo sapiens, UniProt P41145)

`Fc1ccccc1CC(c1ccccc1)N1CCCC1` (centres unmarked) has a Ki of 642 nM (OPRK1; ligand displacement, radioligand).
The Ki of `C[C@@H](NC(=O)[C@@H](N)Cc1ccc(O)cc1)C(=O)NCC(=O)N[C@@H](Cc1ccc(Cl)cc1)C(=O)N(C)CCC[C@@]1(c2ccc(F)cc2)OCc2cc(C#N)ccc21` is reported as 43 nM (OPRK1; cell-free assay).
With `CC[C@H](C)[C@H](NC(=O)[C@H](CCCNC(=N)N)NC(=O)[C@H](CC(C)C)NC(=O)[C@@H](N)Cc1ccccc1)C(=O)N[C@@H](CCCNC(=N)N)C(=O)N1CCC[C@H]1C(=O)N[C@@H](CCCCN)C(=O)O` the Ki was over 10000 nM (OPRK1; ligand displacement, radioligand).
With `CN[C@]1(c2ccccc2Cl)CCCCC1=O` the Ki was 8500 nM (OPRK1; ligand displacement, radioligand).
`Cc1cc(O)cc(C)c1C[C@H](N)C(=O)N1CCc2ccc(Cc3ccc([N+](=O)[O-])cc3)cc2C1` gave a Ki of 22 nM (OPRK1; ligand displacement, radioligand; cell membranes).
`Oc1ccc2c3c1O[C@H]1c4ncc(-c5ccccc5)cc4C[C@@]4(OCCCc5cccnc5)[C@@H](C2)N(CC2CC2)CC[C@]314` has a Ki of 5.3 nM (OPRK1; cell-free assay).
With `CCCC[C@@H](NC(=O)[C@@H](N)Cc1ccc(O)cc1)C(=O)NCC(=O)N[C@@H](Cc1ccc(F)cc1)C(=O)N(C)CCC[C@@]1(c2ccc(F)cc2)OCc2cc(C#N)ccc21` the Ki was 68 nM (OPRK1; cell-free assay).
`Cc1cc(O)cc(C)c1C[C@H](N)C(=O)N1CCc2ccc(Cc3ccccc3N)cc2C1` has a Ki of 25 nM (OPRK1; ligand displacement, radioligand; cell membranes).
`C[C@H]1[C@H]2Cc3ccc(O)cc3[C@]1(C)CCN2CC1CC1` has a Ki of 2.95 nM (Kappa-type opioid receptor (OPRK1, Homo sapiens, UniProt P41145, I135L); cell-free assay).
`COc1ccsc1CNCC[C@@]1(c2ccccn2)CCOC2(CCCC2)C1` gave a Ki of 2700 nM (OPRK1; cell-free assay).
`Cc1ccc(Cc2ccc3c(c2)CN(C(=O)[C@@H](N)Cc2c(C)cc(O)cc2C)CC3)cc1` gave a Ki of 233 nM (OPRK1; ligand displacement, radioligand; cell membranes).
With `CC(=O)Nc1ccccc1-c1cnc2c(c1)C[C@@]1(OCCCc3ccccc3)[C@H]3Cc4ccc(O)c5c4[C@@]1(CCN3CC1CC1)[C@H]2O5` the Ki was 13.5 nM (OPRK1; cell-free assay).
`C[C@@H](NC(=O)[C@@H](N)Cc1ccc(O)cc1)C(=O)NCC(=O)N[C@@H](Cc1ccccc1)C(=O)N(C)CCC[C@@]1(c2ccc(F)cc2)OCc2cc(C#N)ccc21` gave a Ki of 86 nM (OPRK1; cell-free assay).
With `Cc1cc(O)cc(C)c1C[C@H](N)C(=O)N1CCc2ccc(Cc3ccccc3[N+](=O)[O-])cc2C1` the Ki was 2.6 nM (OPRK1; ligand displacement, radioligand; cell membranes).
